Each block holds one molecule with its values, some of them ahead of it. Calls of active or inactive are those of the source. No cut-off for these calls is given here.
Columns and labels:
[1] = tested on: MEF; experiment: Induction of apoptosis in Bak/Bax double knockout MEF at 30 uM after 24 hrs by FITC-conjugated annexin V and propidium iodide staining-based FACS analysis; type: functional; details: Mus musculus
Procedure, shortened: (§1)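 Next day, compound was added at final 0, 2.5, 5.0, 7.5, 10 and 30 μM. The following day, floating and trypsinized adherent cells were pooled and stained with Annexin V-FITC/PI. Cells negative for both were scored viable by flow cytometry.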

[2] = tested on: BP3; experiment: Induction of apoptosis in human BP3 cells after 1 to 2 days by FITC-conjugated annexin V and propidium iodide staining-based FACS analysis; type: functional, cell-based
[3] = tested on: MEF; experiment: Induction of apoptosis in MEF expressing wild type Bcl-2 protein at 30 uM after 24 hrs by FITC-conjugated annexin V and propidium iodide staining-based FACS analysis; type: functional, cell-based; details: Mus musculus; procedure, shortened: as §1
[4] = tested on: M2182; experiment: Antitumor activity against Mcl-1 overexpressing human M2182 cells xenografted in BALB/c mouse assessed as reduction of tumor size at 1 to 5 mg/kg, ip administered 9 times every 2 days; type: functional, organism-based
Procedure, shortened: (§2)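 Dosing started at visible tumors of ~75 mm3 (~5–6 days): i.p. every 2 days, nine injections in all, in ethanol/Cremophor EL/saline 10:10:80 (500 μL). Vehicle controls were used, with at least five mice per group. Tumors were followed by luciferin (150 mg/kg i.p.) bioluminescence imaging and excised at study end.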

[5] = tested on: M2182; experiment: Antitumor activity against Mcl-1 overexpressing human M2182 cells xenografted in BALB/c mouse assessed as complete inhibition of tumor growth at 5 mg/kg, ip administered 9 times every 2 days; type: functional, organism-based; design: dose 5 mg/kg; procedure, shortened: as §2
[6] = tested on: Mus musculus; experiment: Toxicity in BALB/c mouse xenografted with Mcl-1 overexpressing human M2182 cells at 10 to 25 mg/mg, ip administered 9 times every 2 days; type: organism-based; details: in vivo, 48 h
Procedure, shortened: (§3)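 Athymic nude male mice bearing bilateral s.c. M2182-Luc tumors (~75 mm3) received i.p. doses every 2 days, nine injections in all, in ethanol/Cremophor EL/saline 10:10:80 (500 μL). At least five animals per group. Tolerability was judged by signs of toxicity over the course of treatment.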

[7] = tested on: Mus musculus; experiment: Reduction of Bcl-2 accumulation in human Bcl2 expressing B6 transgenic mouse assessed as induction of spleen shrinkage at 42 mg/kg, ip administered as single dose after 24 hrs; type: functional; design: scale not given: the % may be the effect or the level left; details: route intraperitoneal
Procedure, shortened: (§4)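 Age- and sex-matched B6 transgenic mice (human BCL-2 minigene fused to the IgH locus/enhancer, not yet lymphomatous; two per compound) received a single i.p. dose in 500 μL ethanol/Cremophor EL/saline 10:10:80. Controls received vehicle alone. Mice were killed with Avertin 24 h later and spleens weighed. Shrinkage was expressed as percent reduction versus controls.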

[8] = tested on: Mus musculus; experiment: Reduction of Bcl-2 accumulation in human Bcl2 expressing B6 transgenic mouse assessed as reduction in spleen weight at 42 mg/kg, ip administered as single dose after 24 hrs; type: functional; details: route intraperitoneal; for inhibition in vivo at 42 mg/kg: Mus musculus, B6, Spleen, ip, 24 h; procedure, shortened: as §4
[9] = (§5) Metabolic stability in rat liver microsomes at 4 uM after 40 mins by LC/MS/MS analysis; type: ADME, Microsome; details: liver microsomes, read-out: Stability
Procedure, shortened: (§6)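 Test compounds were incubated in rat liver microsomal preparations for 40 min, and the fraction of compound remaining or degraded was reported.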

[10] = tested on: M2182; experiment: Antitumor activity against Mcl-1 overexpressing human M2182 cells xenografted in BALB/c mouse assessed as reduction of tumor size at 10 mg/kg, ip administered 9 times every 2 days; type: functional, organism-based; design: dose 10 mg/kg; procedure, shortened: as §2
[11] = tested on: M2182; experiment: Antitumor activity against Mcl-1 overexpressing human M2182 cells xenografted in BALB/c mouse assessed as complete inhibition of tumor growth at 25 mg/kg, ip administered 9 times every 2 days; type: functional, organism-based; design: dose 25 mg/kg; procedure, shortened: as §2
[12] = tested on: M2182; experiment: Antitumor activity against Mcl-1 overexpressing human M2182 cells xenografted in BALB/c mouse assessed as reduction of tumor size at 25 mg/kg, ip administered 9 times every 2 days; type: functional, organism-based; design: dose 25 mg/kg; procedure, shortened: as §2
[13] = tested on: MEF; experiment: Induction of apoptosis in Bak/Bax double knockout MEF at […] after 24 hrs by FITC-conjugated annexin V and propidium iodide staining-based FACS analysis; type: functional, cell-based; details: Mus musculus; procedure, shortened: as §1
[14] = Chemical stability at 10 mmol/L after 80 days at 37 degC by LC/MS/MS analysis; type: physicochemical; details: 1920 h, 10000 µM
[15] = tested on: Liver microsomes; experiment: as §5; type: ADME, Microsome; details: microsomes, 40 min, 4 µM; procedure, shortened: as §6
[16] = Chemical stability at 10 mmol/L after 80 days at -20 degC by LC/MS/MS analysis; type: physicochemical; details: 1920 h, 10000 µM
[17] = Chemical stability at 10 mmol/L after 80 days at 21 degC by LC/MS/MS analysis; type: physicochemical; details: 1920 h, 10000 µM
[18] = Chemical stability at 10 mmol/L after 80 days at 42 degC by LC/MS/MS analysis; type: physicochemical; details: 1920 h, 10000 µM
[19] = target: Bcl-2-like protein 1 (Homo sapiens, UniProt Q07817); experiment: Displacement of FITC-labeled Bak BH3 peptide from Bcl-XL after 30 mins by fluorescence polarization assay
Sequence of Bcl-2-like protein 1 (Q07817 whole entry): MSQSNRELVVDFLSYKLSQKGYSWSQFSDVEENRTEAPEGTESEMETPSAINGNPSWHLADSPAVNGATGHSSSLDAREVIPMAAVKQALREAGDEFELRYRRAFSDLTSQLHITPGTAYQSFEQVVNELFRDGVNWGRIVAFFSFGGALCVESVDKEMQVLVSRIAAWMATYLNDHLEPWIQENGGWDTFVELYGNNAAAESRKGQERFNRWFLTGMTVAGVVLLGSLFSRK

[20] = Antitumor activity against Mcl-1 overexpressing human M2182 cells xenografted in BALB/c mouse assessed as inhibition of tumor growth at 3 mg/kg, ip administered 9 times every 2 days; type: functional; design: scale not given: the % may be the effect or the level left; details: route intraperitoneal; procedure, shortened: as §2
[21] = tested on: Mus musculus; experiment: Toxicity in BALB/c mouse xenografted with Mcl-1 overexpressing human M2182 cells at 1 to 5 mg/mg, ip administered 9 times every 2 days; type: organism-based; details: in vivo, 48 h; procedure, shortened: as §3

SMILES: Cc1cc2c(C(=O)NC[C@@H](C)c3ccccc3)c(O)c(O)cc2c(O)c1-c1c(C)cc2c(C(=O)NC[C@@H](C)c3ccccc3)c(O)c(O)cc2c1O
Activity [1]: Active | Activity [2]: Dose-dependent effect | Activity [3]: Active

SMILES: Cc1cc2c(C(=O)NC[C@@H](C)c3ccccc3)c(O)c(O)cc2c(O)c1-c1c(C)cc2c(C(=O)NC[C@@H](C)c3ccccc3)c(O)c(O)cc2c1O (single isomer, unassigned; atropisomer) [listing 1 of 2 here]
Activity [2]: Dose-dependent effect

SMILES: Cc1cc2c(C(=O)NC[C@H](C)c3ccccc3)c(O)c(O)cc2c(O)c1-c1c(C)cc2c(C(=O)NC[C@H](C)c3ccccc3)c(O)c(O)cc2c1O (single isomer, unassigned; atropisomer) [listing 1 of 2 here]
Activity [4]: Active | Activity [5]: Active | Activity [2]: Dose-dependent effect | Activity [3]: Active

remaining at 40 min, 4 µM [9]: 28%
SMILES: Cc1cc2c(C(=O)NC[C@H](C)c3ccccc3)c(O)c(O)cc2c(O)c1-c1c(C)cc2c(C(=O)NC[C@H](C)c3ccccc3)c(O)c(O)cc2c1O [1,1',6,6',7,7'-HEXAHYDROXY-3,3'-DIMETHYL-N5-((R)-2-PHENYLPROPYL)-N5'-((R)-2-PHENYLPROPYL)-2,2'-BINAPHTHYL-5,5'-DICARBOXAMIDE (ATROPISOMERIC MIX)]
Activity [6]: Non-toxic | Activity ([7]; 42 mg/kg): <=40% | inhibition (INH) ([8]; 42 mg/kg): <=20%

SMILES: Cc1cc2c(C(=O)NCC(C)c3ccccc3)c(O)c(O)cc2c(O)c1-c1c(C)cc2c(C(=O)NCC(C)c3ccccc3)c(O)c(O)cc2c1O (racemic)
Activity [6]: Non-toxic | Activity [10]: inactive | Activity [11]: Active | Activity [12]: Active | Activity [13]: Active

Stability [14]: Stable | Stability [15]: 42% | Stability [16]: Stable | Stability [17]: Stable | Stability [18]: Stable
SMILES: Cc1cc2c(C(=O)NC[C@@H](C)c3ccccc3)c(O)c(O)cc2c(O)c1-c1c(C)cc2c(C(=O)NC[C@@H](C)c3ccccc3)c(O)c(O)cc2c1O (single isomer, unassigned; atropisomer) [listing 2 of 2 here]
Activity [7]: <=40% | inhibition in vivo at 42 mg/kg [8]: ≤ 20%

remaining at 40 min, 4 µM [9]: 41%
SMILES: Cc1cc2c(C(=O)NC[C@@H](C)c3ccccc3)c(O)c(O)cc2c(O)c1-c1c(C)cc2c(C(=O)NC[C@@H](C)c3ccccc3)c(O)c(O)cc2c1O [(S)-1',6,6',7,7'-HEXAHYDROXY-3,3'-DIMETHYL-N5-((S)-2-PHENYLPROPYL)-N5'-((S)-2-PHENYLPROPYL)-2,2'-BINAPHTHYL-5,5'-DICARBOXAMIDE (ATROPISOMERIC MIX)]

SMILES: Cc1cc2c(C(C)C)c(O)c(O)c(C=O)c2c(O)c1-c1c(C)cc2c(C(C)C)c(O)c(O)c(C=O)c2c1O [GOSSYPOL]
IC50 [19]: 540 nM

Stability [14]: Stable | Stability [15]: 41% | Stability [16]: Stable | Stability [17]: Stable | Stability [18]: Stable
SMILES: Cc1cc2c(C(=O)NC[C@H](C)c3ccccc3)c(O)c(O)cc2c(O)c1-c1c(C)cc2c(C(=O)NC[C@H](C)c3ccccc3)c(O)c(O)cc2c1O (single isomer, unassigned; atropisomer) [listing 2 of 2 here]
Activity [20]: 40% | Activity ([7]; 42 mg/kg): 65% | inhibition in vivo at 42 mg/kg [8]: > 30% | Activity [21]: Non-toxic

SMILES: Cc1cc2c(C(=O)NC[C@H](C)c3ccccc3)c(O)c(O)cc2c(O)c1-c1c(C)cc2c(C(=O)NC[C@H](C)c3ccccc3)c(O)c(O)cc2c1O
Activity [2]: Dose-dependent effect
